Screening results: PubChem, several laboratories
In the library only some 2% were active in any assay of this set; here they are far more common.
APJ agonist – agonists of human apelin receptor APJ, primary screen, CHO-K1 cells, PathHunter beta-arrestin, luminescence | activation, % at 20 µM | 330,000 tested, 0.11% active | 0% DMSO wells, 100% apelin;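 active means activation more than six SD over the plate average, tested at 20 µM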;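 further: 0% = DMSO alone and 100% = apelin-13 at 10 nM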
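Assay system – PathHunter CHO-K1 APJ (AGTRL-1) beta-arrestin reporter cells · Compound – one dose, 20 µM compound, 1% DMSO · Timing – compound 90 min 25 °C, reagent 1 h · Measured by – luminescence from split beta-galactosidase complementation, Galacton Star/Emerald II substrate · Measure – beta-arrestin recruitment to APJ as agonist activity, luminescent signal · Benchmarks – DMSO vs Apelin-13 10 nM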
CXCR6 block – CXCR6 receptor inhibitors, primary screen, cell-based, beta-arrestin, luminescence, CHO-K1 PathHunter, 1536-well; C-X-C chemokine receptor type 6 (Homo sapiens), O00574; 360,000 tested, 0.36% active; AID 602244, 2012; inhibition, % at 20 µM; in the data active means inhibition above about 34%, passing the limit was not always enough;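 further: antagonist mode with CXCL16 agonist at 10 nM final; 0% = 10 nM CXCL16 with DMSO and 100% = unstimulated wells without agonist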
APJ antag – antagonists of human apelin receptor APJ, primary screen, CHO-K1 cells, beta-arrestin complementation, luminescence. inhibition, % at 20 µM. 330,000 tested, 0.32% active;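 active means inhibition above about 40% at 20 µM, limit read from the data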;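 further: cells challenged with 10 nM apelin-13 agonist together with compound; plate controls were apelin-13 plus DMSO wells for no effect and DMSO wells lacking apelin-13 for full effect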
EBI2 block – EBI2 receptor antagonists, beta-arrestin recruitment, primary screen, cell-based, luminescence, 7a,25-OHC stimulation, uHTS. 7a,25-OHC stimulated. 360,000 tested, 0.81% active. inhibition, % at 5 µM. G-protein coupled receptor 183 (Homo sapiens), P32249; in the data active means inhibition above about 38%;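 further: enzyme fragment complementation signal reports receptor beta-arrestin coupling in cells; 0% = agonist plus DMSO wells and 100% = wells without agonist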
Target sequence (P32249 whole entry, looked up, the tested form may be a part): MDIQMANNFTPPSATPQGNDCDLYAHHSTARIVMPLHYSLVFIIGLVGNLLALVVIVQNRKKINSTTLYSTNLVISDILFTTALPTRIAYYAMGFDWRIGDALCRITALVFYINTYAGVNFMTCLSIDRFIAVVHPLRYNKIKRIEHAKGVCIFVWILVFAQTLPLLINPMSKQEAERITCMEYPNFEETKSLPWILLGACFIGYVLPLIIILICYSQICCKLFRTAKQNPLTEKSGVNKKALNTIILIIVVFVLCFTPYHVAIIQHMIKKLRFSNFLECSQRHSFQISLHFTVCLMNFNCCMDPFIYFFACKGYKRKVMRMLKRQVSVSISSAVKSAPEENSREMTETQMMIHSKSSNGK
FXN GAA850 act – FXN promoter activators, primary screen, cell-based, luciferase luminescence, HEK293 lucGAA850. HEK293 lucGAA850 FXN promoter luciferase reporter, 24 h; percent of 10 µM SAHA response. activation, % at 6 µM. 360,000 tested, 0.56% active;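 active means activation above the average of all compounds screened plus 3 SD, cutoff fixed separately per campaign, cut at about 7.5% in these data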;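 further: 0% = DMSO wells and 100% = 10 µM SAHA wells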
CCR6 antag – CCR6 receptor antagonists, primary screen, cell-based, CHO-K1, luminescence, beta-arrestin, uHTS; 340,000 tested, 0.49% active; AID 493098, 2011; C-C chemokine receptor type 6 (Homo sapiens), P51684; inhibition, % at 20 µM; CHO-K1 CCR6 PathHunter beta-arrestin, CCL20-stimulated;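 active means compounds whose inhibition of the agonist-driven luminescence signal at 20 µM reaches about 50%, limit read from the data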;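 further: cells stimulated with CCL20 at 14 nM final; plate controls were DMSO with CCL20 for no effect and DMSO without agonist for full effect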
GAA30 FXN cntr – GAA30 FXN promoter activators, confirmation, counter-screen for GAA850 frataxin promoter activator project, cell-based, luminescence, HEK293, lucGAA30, triplicate; 1,900 tested, 66% active; AID 588350, 2011; shares compounds with FXN GAA850 act; activation, % at 6 µM; HEK293 lucGAA30 FXN promoter luciferase, 24 h; DMSO = 0%, 5 µM ipriflavone = 100%;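 active means mean activation above the mean of solvent-only control wells plus 3 SD, cut at about 22% in these data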;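 further: counterscreen of GAA850 promoter hits where activity marks nonselective or luminescence artifacts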
FXN GAA850 conf – FXN GAA850 promoter activators in reporter cells, confirmation, cell-based, luminescence, HEK293 lucGAA850, triplicate | shares compounds with FXN GAA850 act | activation, % at 6 µM | AID 588351, 2011 | HEK293 lucGAA850 FXN promoter luciferase reporter, 24 h; 100% = activation by SAHA | 1,900 tested, 86% active;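 active means mean activation above a set limit taken from the primary screen, cut at about 8% in these data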;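 further: 0% = DMSO wells and 100% = 10 µM SAHA wells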
Starred values were filed as active, the others as inactive; . = no result shown.

SMILES	APJ agonist	CXCR6 block	APJ antag	EBI2 block	FXN GAA850 act	CCR6 antag	GAA30 FXN cntr	FXN GAA850 conf
COc1ccc(-c2nc(CC(=O)O)cs2)cc1	-4	2	14	-6	-1	-1	.	.
COc1cc(C2NC(=O)NC(C)=C2C(=O)OCc2ccccc2)ccc1O (centres undefined)	-4	5	-9	-11	8.9*	3	-3	10*
Cc1ccc(Nc2nc(N)c([N+](=O)[O-])c(NCc3ccco3)n2)cc1C	-3	9	-8	32	7.8*	23	92*	44*
O=C1C=CC(=O)c2c(O)c(N3CCN(CCOCCO)CC3)c(Br)c(O)c21	.	76*	.	-23	14*	112*	-98	-30
CCn1c(-c2ccccc2)csc1=Nc1ccc(O)cc1	0	-5	-39	4	9.3*	10	99*	37*
Cc1cccc(NC(=O)NC2CCCCCCC2)c1	3	3	-1	-2	7.6*	15	102*	36*
COC(=O)[C@@]1(C)[C@H]2C(=O)N(Cc3ccccc3)C(=O)[C@H]2[C@H]2CN=C(SCc3ccc(Cl)cc3)N21	.	-4	.	12	15*	19	30*	11*
C[C@H](CO)N1C[C@H](C)[C@H](CN(C)Cc2ccccc2)Oc2ncc(Br)cc2C1=O	.	2	.	-8	-2	.	.	.
CC(C)C[C@@H](CN1CCCC1CN1C(=S)NC[C@@H]1Cc1ccccc1)N1C[C@H](Cc2ccc(O)cc2)N(CC2CCCCC2)C1=S (some centres undefined)	.	0	.	16	.	.	.	.
O=C(Cn1ncc(Cl)c(Cl)c1=O)Nc1ccc2c(c1)OCO2	-3	3	-1	11	11*	11	8	12*
NS(=O)(=O)c1ccc(CCNC(=O)CSc2nc3ccccc3c(=O)n2CC2CCCO2)cc1 (centres undefined)	-3	0	6	0	1	6	.	.
CC1=N/C(=C\c2ccc([N+](=O)[O-])cc2)C(=O)N1c1ccc(F)cc1F	-3	-11	-19	-8	1	5	.	.
Cc1ccc(-c2nc(NCc3cccnc3)c3ccccc3n2)cc1	-2	4	-1	20	7.7*	1	30*	13*
CCOC(=O)c1sc(Nc2ccccc2Cl)nc1C	-3	10	-8	4	9.9*	26	103*	40*
O=C(Nc1ccc(Br)cc1)c1cc(-c2ccncc2)nc2ccccc12	-1	1	4	-7	-4	-3	.	.
CC(=O)Nc1ccc(NC(=O)CN2C(=O)COc3ccc(S(=O)(=O)N4CCOCC4)cc32)cc1	-5	-1	19	-2	0	7	.	.
Cc1c(CCC(=O)NC2CC2)c(=O)oc2cc(O)ccc12	-4	-3	-56	-1	15*	-8	20	11*
COC(=O)c1c(NC2=NS(=O)(=O)c3ccccc32)sc2c1CCC(C(C)(C)C)C2 (centres undefined)	.	13	.	0	2	27	.	.
COC(=O)CCC(C)C1CCC2C3CCC4CC(O)CCC4(C)C3CC(O)C12C (centres undefined)	.	-3	.	9	-1	-8	.	.
CC1(c2nnc(-c3ccc(Cl)cc3)o2)CC(c2ccncc2)=NO1 (centres undefined)	-1	2	12	-9	1	-1	.	.
COc1cc(OC)nc(Nc2nc(C(N)COCc3ccccc3)cs2)n1 (centres undefined)	.	3	.	-3	7.6*	.	23*	14*
COc1ccc(OCCOc2ccc(C)nc2[N+](=O)[O-])cc1	-2	2	-10	0	7.7*	-7	78*	24*
C[N+](C)(C)CCC(=O)N1C/C(=C/c2ccccc2)C(=O)/C(=C\c2ccccc2)C1	.	8	.	3	-8	13	.	.
CCN(C[C@H]1N[C@@](CC)(C(=O)OC)[C@H]2C(=O)N(Cc3ccccc3)C(=O)[C@@H]12)C(=O)Nc1ccc(Cl)cc1	-4	0	13	4	15*	11	31*	14*
CC(C)(C)c1ccc(C(=O)N2CCC2(C)C(=O)NCc2ccc3c(c2)OCO3)cc1 (centres undefined)	.	1	.	-11	-2	.	.	.
SMILES	APJ agonist	CXCR6 block	APJ antag	EBI2 block	FXN GAA850 act	CCR6 antag	GAA30 FXN cntr	FXN GAA850 conf
Cc1ccc2c(c1)-n1c(nc3ccccc3c1=O)C(CC(C)C)NC2=O (centres undefined)	1	.	0	.	.	.	.	.
NC(Cc1ccc(Cl)cc1)c1csc(NC(=O)Nc2ccccc2)n1 (centres undefined)	.	-23	.	-10	7.6*	.	14	11*
COC(=O)[C@@]1(C)[C@H]2C(=O)N(Cc3ccccc3)C(=O)[C@H]2[C@H]2CN=C(SCc3ccc(C#N)cc3)N21	.	2	.	1	13*	12	22*	12*
O=S(=O)(c1ccc(Br)cc1Cl)N1CCN(CCO)CC1	-1	3	-7	-15	0	10	.	.
Cn1c(CCN2CCCCC2)nc2cc([N+](=O)[O-])ccc21	0	2	-8	-8	7.7*	-16	18	17*
O=C(CC(O)c1ccccc1)Nc1ccccn1 (centres undefined)	.	3	.	-6	-1	-3	.	.
CN(C(=O)c1ccc(NC(=O)Cc2ccc(NC(=O)C3CCCN(C(=O)CCc4ccccc4)C3)cc2)cc1)C1CC1 (centres undefined)	-2	-3	12	-6	0	2	.	.
COc1ccc2oc(=Nc3ccccc3)c(-c3nc4ccccc4[nH]3)cc2c1	-4	-8	-18	-5	7.9*	22	109*	39*
N#C/C(=C/c1ccc(N2CCOCC2)o1)c1ccc(Cl)cc1	.	22	.	26	20*	25	119*	47*
CCCCCC(=O)Nc1ccc(C2C(=O)c3ccccc3C2=O)cc1	-2	6	14	-1	1	32	.	.
CNc1nc(N)c([N+](=O)[O-])c(NCc2ccccc2)n1	-3	0	13	-4	17*	4	87*	32*
